Measured values reported in the M2OR odorant receptor database.
Substitutions are numbered along the chain they refer to.

Key:
Conditions in all cases: stereoisomer not certain
OR52I1 (Homo sapiens) = biological target: T1, OR52I1 (Homo sapiens) (UniProt Q8NGK6)
T1 sequence (whole entry): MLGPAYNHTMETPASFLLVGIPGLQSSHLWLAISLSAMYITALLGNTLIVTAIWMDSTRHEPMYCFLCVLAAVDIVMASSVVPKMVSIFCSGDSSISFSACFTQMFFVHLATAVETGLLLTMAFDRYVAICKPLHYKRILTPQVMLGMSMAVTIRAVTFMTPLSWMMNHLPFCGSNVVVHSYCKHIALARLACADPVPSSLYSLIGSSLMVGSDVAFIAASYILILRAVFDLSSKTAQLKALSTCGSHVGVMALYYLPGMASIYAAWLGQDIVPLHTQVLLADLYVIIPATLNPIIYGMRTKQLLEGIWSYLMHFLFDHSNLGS
In short: (§1)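 Assay methods differ from source to source, frequently being transient luciferase assays in mammalian cell lines. For each receptor–molecule pair, the label responsive (active) applies when the original authors judged the measured signal statistically different from baseline, and non-responsive (inactive) applies otherwise.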

OR52I2 (Homo sapiens) = biological target: T2, OR52I2 (Homo sapiens) (UniProt Q8NH67)
T2 sequence (whole entry): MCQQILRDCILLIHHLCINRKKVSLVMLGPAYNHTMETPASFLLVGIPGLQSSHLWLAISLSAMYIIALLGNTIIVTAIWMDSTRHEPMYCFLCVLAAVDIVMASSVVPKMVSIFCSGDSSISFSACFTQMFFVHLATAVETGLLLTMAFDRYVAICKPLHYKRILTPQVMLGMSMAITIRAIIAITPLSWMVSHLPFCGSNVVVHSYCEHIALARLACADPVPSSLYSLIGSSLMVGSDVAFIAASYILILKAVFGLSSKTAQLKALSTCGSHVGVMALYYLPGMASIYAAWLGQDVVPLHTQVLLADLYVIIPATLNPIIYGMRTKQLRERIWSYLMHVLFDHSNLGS
In short: as §1

OR52J3 (Homo sapiens) = OR52J3 (Homo sapiens) (UniProt Q8NH60)
OR52J3 (Homo sapiens), sequence (Q8NH60 whole entry): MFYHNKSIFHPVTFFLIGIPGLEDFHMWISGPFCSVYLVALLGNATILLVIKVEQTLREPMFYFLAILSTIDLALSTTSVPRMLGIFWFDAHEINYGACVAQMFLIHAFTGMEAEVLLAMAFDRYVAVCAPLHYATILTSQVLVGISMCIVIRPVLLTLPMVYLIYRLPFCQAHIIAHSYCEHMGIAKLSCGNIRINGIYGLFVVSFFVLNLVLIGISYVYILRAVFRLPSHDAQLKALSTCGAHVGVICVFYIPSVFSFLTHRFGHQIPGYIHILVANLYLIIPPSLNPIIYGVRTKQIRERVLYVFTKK
In short: as §1

OR52K1 (Homo sapiens) = biological target: T3, OR52K1 (Homo sapiens) (UniProt Q8NGK4)
T3 sequence (whole entry): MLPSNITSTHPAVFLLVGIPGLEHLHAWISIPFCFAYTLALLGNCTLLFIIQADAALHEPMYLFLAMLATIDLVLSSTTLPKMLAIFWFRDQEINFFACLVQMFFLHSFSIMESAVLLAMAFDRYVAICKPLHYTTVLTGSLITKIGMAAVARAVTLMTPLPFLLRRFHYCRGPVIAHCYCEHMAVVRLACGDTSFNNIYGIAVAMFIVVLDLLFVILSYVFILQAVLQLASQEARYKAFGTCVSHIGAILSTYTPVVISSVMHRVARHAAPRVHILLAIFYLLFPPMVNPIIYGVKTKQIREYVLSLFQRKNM
In short: as §1

OR52K2 (Homo sapiens) = biological target: T4, OR52K2 (Homo sapiens) (UniProt Q8NGK3)
T4 sequence (whole entry): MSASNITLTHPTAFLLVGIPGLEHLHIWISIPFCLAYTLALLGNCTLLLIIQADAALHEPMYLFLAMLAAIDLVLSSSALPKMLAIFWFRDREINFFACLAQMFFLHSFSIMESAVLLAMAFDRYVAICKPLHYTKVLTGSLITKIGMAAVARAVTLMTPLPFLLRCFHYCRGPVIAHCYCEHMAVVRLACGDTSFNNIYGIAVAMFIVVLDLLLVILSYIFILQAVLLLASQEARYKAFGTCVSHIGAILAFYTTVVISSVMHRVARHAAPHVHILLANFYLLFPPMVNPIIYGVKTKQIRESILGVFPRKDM
In short: as §1

OR52L1 (Homo sapiens) [1] = biological target: T5, OR52L1 (Homo sapiens) (UniProt Q8NGH7)
T5 sequence (whole entry): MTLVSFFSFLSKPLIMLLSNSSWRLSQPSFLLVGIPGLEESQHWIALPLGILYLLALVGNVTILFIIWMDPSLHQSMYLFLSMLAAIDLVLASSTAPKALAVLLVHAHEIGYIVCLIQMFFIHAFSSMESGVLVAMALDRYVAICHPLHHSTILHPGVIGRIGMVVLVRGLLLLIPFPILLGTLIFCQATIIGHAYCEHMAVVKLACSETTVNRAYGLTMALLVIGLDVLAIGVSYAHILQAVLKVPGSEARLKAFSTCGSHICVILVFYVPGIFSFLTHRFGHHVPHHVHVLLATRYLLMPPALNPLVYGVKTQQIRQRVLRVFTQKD
In short: as §1

OR52M1 (Homo sapiens) = biological target: T6, OR52M1 (Homo sapiens) (UniProt Q8NGK5)
T6 sequence (whole entry): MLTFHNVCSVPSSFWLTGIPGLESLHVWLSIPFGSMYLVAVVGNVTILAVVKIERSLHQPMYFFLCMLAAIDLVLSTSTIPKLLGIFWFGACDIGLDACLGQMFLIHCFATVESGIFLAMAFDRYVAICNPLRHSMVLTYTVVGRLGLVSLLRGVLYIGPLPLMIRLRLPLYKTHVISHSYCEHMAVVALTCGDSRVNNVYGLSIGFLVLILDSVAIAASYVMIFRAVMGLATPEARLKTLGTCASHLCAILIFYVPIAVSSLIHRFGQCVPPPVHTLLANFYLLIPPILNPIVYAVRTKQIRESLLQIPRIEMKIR
In short: as §1

OR52N1 (Homo sapiens) = biological target: T7, OR52N1 (Homo sapiens) (UniProt Q8NH53)
T7 sequence (whole entry): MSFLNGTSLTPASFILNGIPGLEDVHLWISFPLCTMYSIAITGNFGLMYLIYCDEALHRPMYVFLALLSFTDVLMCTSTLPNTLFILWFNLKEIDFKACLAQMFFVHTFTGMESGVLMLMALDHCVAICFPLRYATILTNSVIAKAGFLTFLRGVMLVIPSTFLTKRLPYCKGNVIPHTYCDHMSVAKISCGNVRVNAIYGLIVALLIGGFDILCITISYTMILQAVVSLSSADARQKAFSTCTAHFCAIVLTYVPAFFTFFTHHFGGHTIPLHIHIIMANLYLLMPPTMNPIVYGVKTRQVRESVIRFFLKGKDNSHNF
In short: as §1

OR52N2 (Homo sapiens) = biological target: T8, OR52N2 (Homo sapiens) (UniProt Q8NGI0)
T8 sequence (whole entry): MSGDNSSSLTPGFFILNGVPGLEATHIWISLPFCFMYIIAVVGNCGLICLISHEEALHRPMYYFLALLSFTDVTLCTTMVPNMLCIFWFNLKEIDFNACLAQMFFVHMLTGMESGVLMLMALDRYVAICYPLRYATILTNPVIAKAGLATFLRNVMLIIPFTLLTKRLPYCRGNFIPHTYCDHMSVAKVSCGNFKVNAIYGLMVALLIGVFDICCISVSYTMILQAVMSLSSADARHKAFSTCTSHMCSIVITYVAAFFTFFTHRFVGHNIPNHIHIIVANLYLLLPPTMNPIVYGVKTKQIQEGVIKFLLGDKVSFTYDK
In short: as §1

OR52N4 (Homo sapiens) = biological target: T9, OR52N4 (Homo sapiens) (UniProt Q8NGI2)
T9 sequence (whole entry): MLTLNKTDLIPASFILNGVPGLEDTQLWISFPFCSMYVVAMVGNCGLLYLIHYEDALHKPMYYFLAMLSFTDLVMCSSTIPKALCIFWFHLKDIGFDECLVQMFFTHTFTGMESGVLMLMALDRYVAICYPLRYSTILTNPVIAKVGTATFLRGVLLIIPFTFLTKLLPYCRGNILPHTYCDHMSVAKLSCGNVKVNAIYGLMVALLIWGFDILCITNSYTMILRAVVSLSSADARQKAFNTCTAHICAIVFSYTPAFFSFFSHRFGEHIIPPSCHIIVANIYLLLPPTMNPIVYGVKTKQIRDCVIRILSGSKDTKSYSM
In short: as §1

OR52N5 (Homo sapiens) = biological target: T10, OR52N5 (Homo sapiens) (UniProt Q8NH56)
T10 sequence (whole entry): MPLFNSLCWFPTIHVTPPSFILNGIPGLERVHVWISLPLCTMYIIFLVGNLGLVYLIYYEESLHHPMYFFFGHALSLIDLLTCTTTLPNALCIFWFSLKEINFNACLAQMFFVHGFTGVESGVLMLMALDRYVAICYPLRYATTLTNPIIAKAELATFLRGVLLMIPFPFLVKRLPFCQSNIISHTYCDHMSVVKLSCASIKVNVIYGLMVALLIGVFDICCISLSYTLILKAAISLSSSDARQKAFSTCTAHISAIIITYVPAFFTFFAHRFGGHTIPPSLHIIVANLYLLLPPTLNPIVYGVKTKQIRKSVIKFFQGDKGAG
In short: as §1

OR52R1 (Homo sapiens) = biological target: T11, OR52R1 (Homo sapiens) (UniProt Q8NGF1)
T11 sequence (whole entry): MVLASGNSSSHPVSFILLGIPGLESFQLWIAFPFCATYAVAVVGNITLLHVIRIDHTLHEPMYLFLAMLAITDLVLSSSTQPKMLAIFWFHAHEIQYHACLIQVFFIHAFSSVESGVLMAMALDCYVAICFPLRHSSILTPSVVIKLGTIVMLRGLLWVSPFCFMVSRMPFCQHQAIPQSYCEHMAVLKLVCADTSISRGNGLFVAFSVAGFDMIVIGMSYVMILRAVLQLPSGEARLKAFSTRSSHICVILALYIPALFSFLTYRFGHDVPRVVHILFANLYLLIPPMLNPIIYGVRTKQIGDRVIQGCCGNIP
In short: as §1

OR52W1 (Homo sapiens) = biological target: T12, OR52W1 (Homo sapiens) (UniProt Q6IF63)
T12 sequence (whole entry): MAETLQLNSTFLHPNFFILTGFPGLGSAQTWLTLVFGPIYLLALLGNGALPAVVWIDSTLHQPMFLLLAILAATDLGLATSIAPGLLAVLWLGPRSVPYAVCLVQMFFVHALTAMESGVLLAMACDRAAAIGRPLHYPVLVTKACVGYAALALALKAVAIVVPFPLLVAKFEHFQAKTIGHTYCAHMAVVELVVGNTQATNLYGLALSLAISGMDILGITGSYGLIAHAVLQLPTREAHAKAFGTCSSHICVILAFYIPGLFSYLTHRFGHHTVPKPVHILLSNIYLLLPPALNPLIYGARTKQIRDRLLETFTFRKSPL
In short: as §1

OR56A1 (Homo sapiens) = biological target: T13, OR56A1 (Homo sapiens) (UniProt Q8NGH5)
T13 sequence (whole entry): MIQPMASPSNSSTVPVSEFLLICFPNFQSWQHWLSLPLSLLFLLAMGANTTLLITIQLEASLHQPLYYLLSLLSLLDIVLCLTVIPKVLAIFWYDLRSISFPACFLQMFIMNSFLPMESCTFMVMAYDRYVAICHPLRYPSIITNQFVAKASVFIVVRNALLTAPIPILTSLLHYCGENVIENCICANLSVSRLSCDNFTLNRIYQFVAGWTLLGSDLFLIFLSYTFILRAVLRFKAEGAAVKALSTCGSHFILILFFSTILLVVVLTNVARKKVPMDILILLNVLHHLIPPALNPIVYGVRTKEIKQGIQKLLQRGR
In short: as §1

OR56A3 (Homo sapiens) = biological target: T14, OR56A3 (Homo sapiens) (UniProt Q8NH54)
T14 sequence (whole entry): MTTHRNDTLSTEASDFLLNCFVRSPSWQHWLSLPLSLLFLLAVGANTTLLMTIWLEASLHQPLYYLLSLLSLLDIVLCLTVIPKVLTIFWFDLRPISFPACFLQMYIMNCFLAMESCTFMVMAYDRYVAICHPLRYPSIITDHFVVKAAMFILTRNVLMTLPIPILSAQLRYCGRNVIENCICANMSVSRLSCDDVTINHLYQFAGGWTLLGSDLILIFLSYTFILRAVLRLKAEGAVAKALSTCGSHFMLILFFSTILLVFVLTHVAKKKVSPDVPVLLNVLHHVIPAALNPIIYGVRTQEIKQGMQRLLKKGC
In short: as §1

OR56A5 (Homo sapiens) = biological target: T15, OR56A5 (Homo sapiens) (UniProt P0C7T3)
T15 sequence (whole entry): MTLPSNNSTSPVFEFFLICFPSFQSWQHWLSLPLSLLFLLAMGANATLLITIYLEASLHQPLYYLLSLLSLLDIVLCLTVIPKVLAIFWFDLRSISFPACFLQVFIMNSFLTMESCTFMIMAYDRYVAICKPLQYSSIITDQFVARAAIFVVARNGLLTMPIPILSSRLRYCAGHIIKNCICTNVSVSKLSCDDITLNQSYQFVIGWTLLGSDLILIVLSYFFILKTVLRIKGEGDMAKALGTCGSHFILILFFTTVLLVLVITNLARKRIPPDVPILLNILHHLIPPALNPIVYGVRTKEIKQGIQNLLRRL
In short: as §1

OR56B1 (Homo sapiens) = biological target: T16, OR56B1 (Homo sapiens) (UniProt Q8NGI3)
T16 sequence (whole entry): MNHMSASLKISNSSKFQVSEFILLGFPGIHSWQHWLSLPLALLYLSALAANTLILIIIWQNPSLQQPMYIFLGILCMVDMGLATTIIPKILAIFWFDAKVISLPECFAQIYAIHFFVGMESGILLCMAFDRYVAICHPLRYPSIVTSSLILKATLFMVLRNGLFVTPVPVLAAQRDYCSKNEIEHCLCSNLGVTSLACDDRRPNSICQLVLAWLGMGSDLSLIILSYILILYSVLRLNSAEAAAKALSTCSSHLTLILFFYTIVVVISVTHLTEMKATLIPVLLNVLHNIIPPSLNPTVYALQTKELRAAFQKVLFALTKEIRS
In short: as §1

OR52L1 (Homo sapiens) [2] = biological target: T17, OR52L1 (Homo sapiens) (UniProt Q8NGH7); remark: listed apart in the source
T17 sequence (whole entry): T5 sequence (whole entry) with R140C, R161C, T183K, R297W
In short: as §1

OR56A4 (Homo sapiens) = biological target: T18, OR56A4 (Homo sapiens) (UniProt Q8NGH8)
T18 sequence (whole entry): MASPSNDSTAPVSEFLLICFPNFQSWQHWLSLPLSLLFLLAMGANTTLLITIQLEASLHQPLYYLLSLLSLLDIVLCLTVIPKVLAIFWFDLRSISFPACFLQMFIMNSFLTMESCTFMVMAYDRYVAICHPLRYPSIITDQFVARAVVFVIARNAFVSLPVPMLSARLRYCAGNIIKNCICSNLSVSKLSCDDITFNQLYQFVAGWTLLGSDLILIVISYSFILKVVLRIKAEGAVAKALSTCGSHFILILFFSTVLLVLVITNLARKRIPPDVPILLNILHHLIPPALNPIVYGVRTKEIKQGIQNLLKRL
In short: as §1

Measured: odorant receptor agonist call

CC1=C(O)C(=O)C(C)O1 (stereo not given)
not listed: OR52L1 (Homo sapiens) [2] | OR56A4 (Homo sapiens)
inactive: all other assays above

CC(CO)CS (stereo not given)
not listed: OR52L1 (Homo sapiens) [1]
inactive: all other assays above

CCCCCCC=CCCC=O
not listed: OR52L1 (Homo sapiens) [1]
inactive: all other assays above

CCC1OC(C)=C(O)C1=O (stereo not given)
not listed: OR52L1 (Homo sapiens) [2] | OR56A4 (Homo sapiens)
inactive: all other assays above
